Drawing on ChEMBL document CHEMBL2424574, “Structure-activity relationships and pharmacophore model of a noncompetitive pyrazoline containing class of GluN2C/GluN2D selective antagonists” (J Med Chem, 2013), this text covers Ratio IC50, inhibition and IC50 for 23 compounds.

The species entered for experiment [1] is Rattus norvegicus. As to the kind of experiment: Selectivity ratio of IC50 for recombinant rat GluN2B receptor to IC50 for recombinant rat GluN2D receptor. The essentials:
(§1)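 Rat GluN1 co-expressed with GluN2A, GluN2B or GluN2D in Xenopus oocytes. Two-electrode voltage clamp at −40 mV in 90 NaCl, 1 KCl, 0.5 BaCl2, 0.005 EDTA, 10 HEPES (mM), pH 7.4, 23 °C; final DMSO 0.1–0.05%. IC50s came from Hill fits to averaged composite concentration-response curves (5–24 oocytes, 2–4 frogs). Ratio is GluN2A or GluN2B IC50 over GluN2D IC50.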

Experiment [2] concerns the target Glutamate receptor ionotropic, NMDA 2A (Rattus norvegicus) (UniProt Q00959). As to the kind of experiment: Negative allosteric modulation of recombinant rat GluN2A receptor expressed in Xenopus laevis oocytes at 100 uM by two-electrode voltage clamp method. The format is cell-based. The conditions noted are these: Oocyte. The gist of the method:
(§2)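 Two-electrode voltage clamp of Xenopus oocytes expressing rat GluN1 with GluN2A, 2B, 2C or 2D. Holding potential −40 mV in recording solution (mM: 90 NaCl, 1 KCl, 0.5 BaCl2, 0.005 EDTA, 10 HEPES, pH 7.4, 23 °C). Compounds diluted from 20 mM DMSO stocks to 0.05–0.1% final DMSO. IC50 from a Hill fit to the averaged composite concentration–response curve, 5–24 oocytes from 2–4 frogs.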

Experiment [3] deals with Glutamate receptor ionotropic, NMDA 2B (Rattus norvegicus, UniProt P35439+Q00960). As to the kind of experiment: Negative allosteric modulation of recombinant rat GluN2B receptor expressed in Xenopus laevis oocytes by two-electrode voltage clamp method. In kind it is cell-based, Oocyte. The gist of the method: as §2
Sequence of Glutamate receptor ionotropic, NMDA 2B (Q00960 whole entry, one chain of several): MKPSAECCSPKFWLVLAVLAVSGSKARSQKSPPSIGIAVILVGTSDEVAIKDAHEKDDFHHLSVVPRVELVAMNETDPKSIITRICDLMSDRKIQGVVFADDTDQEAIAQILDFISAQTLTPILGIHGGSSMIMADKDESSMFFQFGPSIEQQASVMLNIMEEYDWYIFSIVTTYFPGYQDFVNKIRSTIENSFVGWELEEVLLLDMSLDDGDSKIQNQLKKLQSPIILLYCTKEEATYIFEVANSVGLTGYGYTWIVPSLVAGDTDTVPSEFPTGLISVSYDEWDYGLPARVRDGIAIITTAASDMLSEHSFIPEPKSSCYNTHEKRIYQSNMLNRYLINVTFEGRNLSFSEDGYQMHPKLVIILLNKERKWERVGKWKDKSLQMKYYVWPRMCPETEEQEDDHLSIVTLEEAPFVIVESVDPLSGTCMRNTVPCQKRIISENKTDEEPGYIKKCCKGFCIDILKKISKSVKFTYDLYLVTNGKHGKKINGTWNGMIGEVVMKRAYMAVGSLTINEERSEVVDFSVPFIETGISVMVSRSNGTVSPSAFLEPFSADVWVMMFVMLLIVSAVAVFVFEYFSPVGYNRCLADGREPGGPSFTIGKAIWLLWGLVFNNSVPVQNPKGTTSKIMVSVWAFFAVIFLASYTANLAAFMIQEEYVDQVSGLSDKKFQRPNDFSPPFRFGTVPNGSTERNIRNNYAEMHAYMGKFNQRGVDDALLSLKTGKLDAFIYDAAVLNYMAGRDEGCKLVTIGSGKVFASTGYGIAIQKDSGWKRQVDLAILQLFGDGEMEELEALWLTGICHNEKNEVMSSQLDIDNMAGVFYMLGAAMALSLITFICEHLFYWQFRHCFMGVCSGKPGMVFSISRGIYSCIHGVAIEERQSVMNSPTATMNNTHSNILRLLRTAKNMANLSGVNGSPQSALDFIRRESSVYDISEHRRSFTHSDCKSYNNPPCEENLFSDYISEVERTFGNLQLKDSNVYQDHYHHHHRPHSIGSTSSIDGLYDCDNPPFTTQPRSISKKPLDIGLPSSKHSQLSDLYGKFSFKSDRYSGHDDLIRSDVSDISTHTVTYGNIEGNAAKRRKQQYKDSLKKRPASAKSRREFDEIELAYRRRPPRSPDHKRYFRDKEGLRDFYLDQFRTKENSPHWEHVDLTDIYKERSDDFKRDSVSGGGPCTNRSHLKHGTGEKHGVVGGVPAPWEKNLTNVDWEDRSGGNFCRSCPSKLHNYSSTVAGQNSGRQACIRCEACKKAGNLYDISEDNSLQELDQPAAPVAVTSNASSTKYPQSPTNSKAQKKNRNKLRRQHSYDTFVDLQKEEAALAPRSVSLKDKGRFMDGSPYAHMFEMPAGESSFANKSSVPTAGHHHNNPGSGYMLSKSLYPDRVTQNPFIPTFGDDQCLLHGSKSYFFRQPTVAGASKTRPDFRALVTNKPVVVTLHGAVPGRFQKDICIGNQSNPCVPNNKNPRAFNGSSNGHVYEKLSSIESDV
Experiment [4] deals with Glutamate receptor ionotropic, NMDA 2C (Rattus norvegicus, UniProt P35439+Q00961). Nature of the experiment: Negative allosteric modulation of recombinant rat GluN2C receptor expressed in Xenopus laevis oocytes by two-electrode voltage clamp method. The format is cell-based, Oocyte. The essentials:
as §2

Experiment [5] has as its target Glutamate receptor ionotropic, NMDA 2D (Rattus norvegicus, UniProt P35439+Q62645). Nature of the experiment: Negative allosteric modulation of recombinant rat GluN2D receptor expressed in Xenopus laevis oocytes by two-electrode voltage clamp method. The format is cell-based, Oocyte. The essentials: as §2
In experiment [6] the target is Glutamate receptor ionotropic, NMDA 2B (Rattus norvegicus) (UniProt Q00960). As to the kind of experiment: Negative allosteric modulation of recombinant rat GluN2B receptor expressed in Xenopus laevis oocytes at 100 uM by two-electrode voltage clamp method. The format is cell-based. Conditions: Oocyte. The essentials:
as §2

Experiment [7] has as its target Glutamate receptor ionotropic, NMDA 2D (Rattus norvegicus) (UniProt Q62645). Nature of the experiment: Negative allosteric modulation of recombinant rat GluN2D receptor expressed in Xenopus laevis oocytes at 100 uM by two-electrode voltage clamp method. The format is cell-based. Conditions: Oocyte. The gist of the method: as §2
Experiment [8] has as its target Glutamate receptor ionotropic, NMDA 2C (Rattus norvegicus) (UniProt Q00961). As to the kind of experiment: Negative allosteric modulation of recombinant rat GluN2C receptor expressed in Xenopus laevis oocytes at 100 uM by two-electrode voltage clamp method. The format is cell-based. Conditions: Oocyte. The essentials: as §2
For experiment [9], the target named is Glutamate receptor ionotropic, NMDA 2D (Homo sapiens, UniProt O15399+Q05586). Nature of the experiment: Inhibition of NMDA GluN2D receptor (unknown origin).
The species entered for experiment [10] is Homo sapiens. Nature of the experiment: Selectivity ratio of IC50 for NMDA GluN2B receptor (unknown origin) to IC50 for NMDA GluN2D receptor (unknown origin).
The target in experiment [11] is Glutamate receptor ionotropic, NMDA 2A (Rattus norvegicus, UniProt P35439+Q00959). As to the kind of experiment: Negative allosteric modulation of recombinant rat GluN2A receptor expressed in Xenopus laevis oocytes by two-electrode voltage clamp method. The format is cell-based, Oocyte. The essentials:
as §2

The species entered for experiment [12] is Rattus norvegicus. Nature of the experiment: Selectivity ratio of IC50 for recombinant rat GluN2A receptor to IC50 for recombinant rat GluN2D receptor. The essentials:
as §1

Sequence of Glutamate receptor ionotropic, NMDA 2A (Rattus norvegicus) (Q00959 23-1464 limits assumed): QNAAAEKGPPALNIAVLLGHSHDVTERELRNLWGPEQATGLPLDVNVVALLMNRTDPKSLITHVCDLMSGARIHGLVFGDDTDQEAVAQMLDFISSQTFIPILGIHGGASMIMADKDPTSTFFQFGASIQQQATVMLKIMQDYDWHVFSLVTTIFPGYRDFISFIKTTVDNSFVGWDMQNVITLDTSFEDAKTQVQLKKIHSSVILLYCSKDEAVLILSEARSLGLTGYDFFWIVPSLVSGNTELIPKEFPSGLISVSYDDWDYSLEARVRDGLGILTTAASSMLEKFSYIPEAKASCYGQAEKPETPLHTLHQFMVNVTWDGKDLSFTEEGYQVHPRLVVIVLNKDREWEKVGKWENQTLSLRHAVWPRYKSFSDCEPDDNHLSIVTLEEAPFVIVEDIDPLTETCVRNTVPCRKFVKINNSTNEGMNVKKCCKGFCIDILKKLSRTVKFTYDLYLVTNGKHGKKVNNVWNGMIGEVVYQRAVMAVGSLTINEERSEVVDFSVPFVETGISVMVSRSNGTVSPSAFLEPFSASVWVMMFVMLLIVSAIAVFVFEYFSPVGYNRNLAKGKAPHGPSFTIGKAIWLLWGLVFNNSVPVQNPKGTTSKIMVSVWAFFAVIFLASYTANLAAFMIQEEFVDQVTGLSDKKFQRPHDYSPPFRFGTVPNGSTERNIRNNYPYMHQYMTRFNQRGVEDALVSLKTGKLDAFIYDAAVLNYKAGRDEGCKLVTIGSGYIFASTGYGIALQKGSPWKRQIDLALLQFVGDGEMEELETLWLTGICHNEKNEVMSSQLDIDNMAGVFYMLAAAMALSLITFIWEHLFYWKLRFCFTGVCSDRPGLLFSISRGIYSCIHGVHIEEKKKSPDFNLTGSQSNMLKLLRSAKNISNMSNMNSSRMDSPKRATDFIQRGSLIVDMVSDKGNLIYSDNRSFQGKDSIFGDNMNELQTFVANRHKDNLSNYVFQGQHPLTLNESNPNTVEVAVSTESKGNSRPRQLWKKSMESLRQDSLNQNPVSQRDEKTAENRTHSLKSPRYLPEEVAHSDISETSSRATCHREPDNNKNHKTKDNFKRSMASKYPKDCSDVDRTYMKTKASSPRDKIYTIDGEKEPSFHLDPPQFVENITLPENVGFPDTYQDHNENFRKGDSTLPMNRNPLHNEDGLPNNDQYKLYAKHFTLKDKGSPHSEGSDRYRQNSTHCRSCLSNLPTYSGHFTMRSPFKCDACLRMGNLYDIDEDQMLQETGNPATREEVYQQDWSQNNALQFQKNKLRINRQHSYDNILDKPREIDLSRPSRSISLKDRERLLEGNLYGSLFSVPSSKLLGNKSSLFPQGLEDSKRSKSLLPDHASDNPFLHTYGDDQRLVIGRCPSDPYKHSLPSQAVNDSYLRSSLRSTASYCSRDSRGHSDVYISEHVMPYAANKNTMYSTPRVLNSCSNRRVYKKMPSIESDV
Sequence of Glutamate receptor ionotropic, NMDA 2C (Q00961 whole entry, one chain of several): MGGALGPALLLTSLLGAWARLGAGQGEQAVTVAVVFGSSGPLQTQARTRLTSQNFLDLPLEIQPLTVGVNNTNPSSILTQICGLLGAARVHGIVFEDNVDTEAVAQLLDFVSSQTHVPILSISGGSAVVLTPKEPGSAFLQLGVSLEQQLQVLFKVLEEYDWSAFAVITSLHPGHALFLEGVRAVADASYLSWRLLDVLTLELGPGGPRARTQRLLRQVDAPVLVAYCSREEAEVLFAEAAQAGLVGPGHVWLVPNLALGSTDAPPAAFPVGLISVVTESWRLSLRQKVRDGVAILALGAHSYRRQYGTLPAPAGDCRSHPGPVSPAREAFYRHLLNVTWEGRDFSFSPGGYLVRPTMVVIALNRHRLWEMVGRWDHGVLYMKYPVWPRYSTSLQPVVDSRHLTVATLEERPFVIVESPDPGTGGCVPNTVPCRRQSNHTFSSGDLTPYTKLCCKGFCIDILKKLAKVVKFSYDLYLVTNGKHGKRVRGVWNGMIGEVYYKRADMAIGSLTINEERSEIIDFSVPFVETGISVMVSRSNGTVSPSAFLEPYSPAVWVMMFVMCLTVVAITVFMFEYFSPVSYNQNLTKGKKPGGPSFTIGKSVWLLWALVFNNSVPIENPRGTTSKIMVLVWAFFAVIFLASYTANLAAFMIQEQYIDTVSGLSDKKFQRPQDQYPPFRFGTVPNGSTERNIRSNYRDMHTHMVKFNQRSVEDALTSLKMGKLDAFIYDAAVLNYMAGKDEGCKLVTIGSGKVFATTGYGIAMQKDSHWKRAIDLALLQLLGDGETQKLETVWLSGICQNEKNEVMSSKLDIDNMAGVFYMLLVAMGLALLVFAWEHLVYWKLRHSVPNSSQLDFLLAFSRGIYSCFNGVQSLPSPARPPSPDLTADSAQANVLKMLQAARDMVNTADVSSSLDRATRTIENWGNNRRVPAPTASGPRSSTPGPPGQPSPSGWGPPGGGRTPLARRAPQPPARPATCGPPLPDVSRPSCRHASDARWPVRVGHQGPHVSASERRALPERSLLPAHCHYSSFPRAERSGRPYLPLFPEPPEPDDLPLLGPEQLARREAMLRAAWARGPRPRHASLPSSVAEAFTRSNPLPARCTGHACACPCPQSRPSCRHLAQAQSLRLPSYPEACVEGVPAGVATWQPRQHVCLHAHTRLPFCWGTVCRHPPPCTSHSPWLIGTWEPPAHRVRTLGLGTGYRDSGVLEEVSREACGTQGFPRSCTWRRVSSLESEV

Consider `O=C(O)CCC(=O)N1N=C(c2c(-c3ccccc3)c3cc(Cl)ccc3[nH]c2=O)CC1c1ccc2c(c1)OCO2` (stereo unspecified), for which the Ratio IC50 in [1] stood at 4. For the same compound, the inhibition in [2] is less than 30%. The IC50 is 90 µM in experiment [3], 23 µM in [4] and 23 µM in [5].
With `CN(C)c1ccc(C2CC(c3c(-c4ccccc4)c4cc(Cl)ccc4[nH]c3=O)=NN2C(=O)CCC(=O)O)cc1` (stereo unspecified), the inhibition in [6] and in experiment [2] was less than 30% throughout. Further, the IC50 in [4] was determined as 39 µM; in [5], 19 µM.
On to `O=C(O)CCC(=O)N1N=C(c2c(O)nc3ccc(Cl)cc3c2-c2ccccc2)CC1c1ccccc1` (stereo unspecified), for which the inhibition in experiment [6] and in experiment [2] was less than 30% throughout.
For the compound `O=C(O)CCC(=O)N1N=C(c2c(-c3ccccc3)c3cc(Cl)ccc3[nH]c2=O)CC1c1ccc(C(=O)O)cc1` (stereo unspecified), the inhibition in experiment [7], in experiment [8], in experiment [6] and in experiment [2] was less than 30% in each case.
As for `COC(=O)/C=C/C(=O)N1N=C(c2c(-c3ccc(Br)cc3)c3ccccc3[nH]c2=O)CC1c1ccc(Cl)cc1` (stereo unspecified), the inhibition in [6] and in experiment [2] was less than 30% throughout. In addition, the IC50 in [4] is 59 µM; in experiment [5], 95 µM.
On to `O=C(O)/C=C/C(=O)N1N=C(c2c(-c3ccccc3)c3cc(Cl)ccc3[nH]c2=O)CC1c1ccc(Br)cc1` (stereo unspecified), for which the inhibition in [6] and in experiment [2] was less than 30% in each case. The IC50 in experiment [4] is 2.1 µM; in experiment [5], 1.4 µM.
Regarding `COC(=O)CCCN1N=C(c2c(-c3ccc(Cl)cc3)c3ccccc3[nH]c2=O)CC1c1ccc(Cl)cc1` (stereo unspecified), the inhibition in experiment [7], in experiment [8], in [6] and in experiment [2] was less than 30% each time.
As to `Cc1ccc2[nH]c(=O)c(C3=NN(C(=O)CCC(=O)O)C(c4ccc(Br)cc4)C3)c(-c3ccccc3)c2c1` (stereo unspecified), half-maximal inhibition in [9] (IC50) was put at 2.7 µM. Moreover, in experiment [10], the Ratio IC50 came out at 41.
Regarding `COC(=O)c1ccc(C2CC(c3c(-c4ccccc4)c4cc(Cl)ccc4[nH]c3=O)=NN2C(=O)CCC(=O)O)cc1` (stereo unspecified), the inhibition in [6] and in experiment [2] was less than 30% in each case. Also, the IC50 in experiment [4] stood at 93 µM.
In the case of `N#Cc1ccc(-c2c(C3=NN(C(=O)CCC(=O)O)C(c4ccc(Cl)cc4)C3)c(=O)[nH]c3ccccc23)cc1` (stereo unspecified), in [6], the inhibition is less than 30%. Further, the IC50 in [11] came to 156 µM; in experiment [4], 12 µM; in experiment [5] it was 7 µM. Besides, the Ratio IC50 in experiment [12] is 22.
For `COC(=O)CCC(=O)N1N=C(c2c(-c3ccccc3)c3cc(Cl)ccc3[nH]c2=O)CC1c1ccc(Br)cc1` (stereo unspecified), the inhibition in experiment [7], in [8], in [6] and in experiment [2] was less than 30% each time.
On to `O=C(O)CCC(=O)N1N=C(c2c(-c3cc(F)cc(F)c3)c3ccccc3[nH]c2=O)CC1c1ccc(Cl)cc1` (stereo unspecified), for which the Ratio IC50 in [1] turned out to be 123; in [12] it was 26. Moreover, the concentration for half-maximal inhibition (IC50) in [11] is 21 µM; in experiment [3], 100 µM; in experiment [4], 1.1 µM; in [5], 0.81 µM.
Turning to `N#Cc1cccc(-c2c(C3=NN(C(=O)CCC(=O)O)C(c4ccc(Cl)cc4)C3)c(=O)[nH]c3ccccc23)c1` (stereo unspecified), the inhibition in experiment [6] and in [2] was less than 30% throughout. The values for the IC50 in [4] and in [5] were 19 µM and 13 µM, respectively.
Consider `Cc1cccc(-c2c(C3=NN(C(=O)CCC(=O)O)C(c4ccc(Cl)cc4)C3)c(=O)[nH]c3ccccc23)c1` (stereo unspecified), for which the Ratio IC50 is 37 in experiment [1] and 13 in experiment [12]. Besides, the IC50 is 24 µM in experiment [11], 71 µM in [3], 4 µM in experiment [4] and 1.9 µM in [5].
With `O=C(O)CCC(=O)N1N=C(c2c(-c3ccccc3)c3cc(Cl)ccc3[nH]c2=O)CC1c1ccc([N+](=O)[O-])cc1` (stereo unspecified), the Ratio IC50 is 42 in [1] and 85 in [12]. Also, the IC50 in experiment [11] amounted to 91 µM; in [3] it was 45 µM; in [4], 0.9 µM; in [5] it was 1.1 µM.
As for `NC(=O)CCC(=O)N1N=C(c2c(-c3ccc(Cl)cc3)c3ccccc3[nH]c2=O)CC1c1ccc(Cl)cc1` (stereo unspecified), the Ratio IC50 amounted to 18 in [1] and 31 in experiment [12]. Also, the IC50 in [11] was 34 µM; in experiment [3] it was 20 µM; in experiment [4], 2 µM; in [5], 1.1 µM.
In the case of `O=C(O)CCC(=O)N1N=C(c2c(-c3ccc(Cl)cc3)c3ccccc3[nH]c2=O)CC1c1ccc(Br)cc1` (stereo unspecified), the Ratio IC50 in experiment [1] was found to be 67; in [12], 37. Besides, the IC50 in experiment [11] came out at 19 µM; in experiment [3] it was 34 µM; in [4], 0.95 µM; in experiment [5], 0.51 µM.
On to `O=C(O)CCC(=O)N1N=C(c2c(-c3cccc(C(F)(F)F)c3)c3ccccc3[nH]c2=O)CC1c1ccc(Cl)cc1` (stereo unspecified), for which the Ratio IC50 in experiment [1] was found to be 18; in [12], 11. Besides, the IC50 in experiment [11] stood at 28 µM; in [3] it was 47 µM; in [4], 3.4 µM; in experiment [5] it was 2.6 µM.
As for `O=C(O)CCC(=O)N1N=C(c2c(-c3ccc(F)c(F)c3)c3ccccc3[nH]c2=O)CC1c1ccc(Cl)cc1` (stereo unspecified), the figures for the Ratio IC50 in experiment [1] and in experiment [12] were 108 and 32, respectively. The IC50 in [11] was 21 µM; in experiment [3] it was 71 µM; in [4], 0.78 µM; in [5], 0.66 µM.
Regarding `COc1ccc(-c2c(C3=NN(C(=O)CCC(=O)O)C(c4ccc(Cl)cc4)C3)c(=O)[nH]c3ccccc23)cc1` (stereo unspecified), the Ratio IC50 in [1] was found to be 33; in experiment [12], 27. For the same compound, the IC50 in experiment [11] stood at 62 µM; in experiment [3] it was 75 µM; in experiment [4] it was 5 µM; in experiment [5], 2.3 µM.
On to `Cc1ccc(-c2c(C3=NN(C(=O)CCC(=O)O)C(c4ccc(Cl)cc4)C3)c(=O)[nH]c3ccccc23)cc1` (stereo unspecified), for which the values for the Ratio IC50 in experiment [1] and in experiment [12] were 30 and 24, respectively. Also, the IC50 in experiment [11] was 33 µM; in experiment [3], 42 µM; in experiment [4] it was 2.5 µM; in [5] it was 1.4 µM.
As to `O=C(O)CCC(=O)N1N=C(c2c(-c3ccccc3)c3cc(Cl)ccc3[nH]c2=O)CC1c1ccc(Br)cc1` (stereo unspecified), the inhibition in experiment [2] was less than 30%. Moreover, the IC50 was determined as 3.6 µM in [4] and 3.1 µM in [5].
As for `O=C(O)CCC(=O)N1N=C(c2c(-c3ccccc3)c3cc(Cl)ccc3[nH]c2=O)CC1c1ccc(Cl)cc1` (stereo unspecified), the inhibition in experiment [6] and in [2] was less than 30% throughout. The IC50 came out at 5.5 µM in [4] and 4.5 µM in experiment [5].
